Data: ChEMBL document CHEMBL3870315, “Design, synthesis and biological evaluation of novel cholesteryl ester transfer protein inhibitors bearing a cycloalkene scaffold” (Eur J Med Chem, 2016)
Active and inactive are the calls of the source. No cut-off for these calls is given here.

test system: not listed separately; experiment: Cmax in Sprague-Dawley rat at 50 mg/Kg, po; type: ADME; set-up: dose 50 mg/Kg, route oral; conditions: in vivo
Procedure, shortened: (§1)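 Four adult male Sprague-Dawley rats, fasted 16 h, given a single oral dose of 50 mg/kg suspended in 10% ethanol/10% hydrogenated castor oil/80% water. Heparinized blood was drawn at 0.5–36 h (15 time points) and centrifuged at 3000 rpm for 15 min. Plasma was stored at -70°C until analysis.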

Compound | Cmax
COc1ccc(C(C)C)cc1C1=C(CN(Cc2cc(C(F)(F)F)cc(C(F)(F)F)c2)c2ncc(-c3cnn(C)c3)cn2)CC(C)(C)CC1 | 697 ng/mL

test system: Syrian golden hamster; experiment: In vivo inhibition of CETP in po dosed high-fat fed syrian hamster model assessed as increase in plasma HDL-cholesterol level administered once daily for 5 days measured 2 hrs post last dose; type: functional, organism-based; conditions: Mesocricetus auratus
Procedure, shortened: (§2)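 Male Syrian golden hamsters, 8 weeks old and about 110–120 g, fed a diet with 10% lard oil and 3% cholesterol for 4 weeks, then randomized into four groups. Oral dosing once daily for 5 days in 10% ethanol/10% hydrogenated castor oil/80% water, with a vehicle control group. Animals were fasted 16 h before bleeding. Retro-orbital blood was taken at baseline and 2 h after the last dose. Plasma HDL-C was measured on a chemistry analyser and expressed as percent change. Mean ± SEM.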

Compound | Activity
COc1ccc(C(C)C)cc1C1=C(CN(Cc2cc(C(F)(F)F)cc(C(F)(F)F)c2)c2ncc(-c3cnn(C)c3)cn2)CC(C)(C)CC1 | Dose-dependent effect

test system: Syrian golden hamster; experiment: In vivo inhibition of CETP in high-fat fed syrian hamster model assessed as increase in plasma HDL-cholesterol level at 30 mg/kg, po administered once daily for 5 days measured 2 hrs post last dose relative to control; type: functional, Mesocricetus auratus; set-up: scale not given: the % may be the effect or the level left; conditions: not given; procedure, shortened: as §2

Compound | Activity
COc1ccc(C(C)C)cc1C1=C(CN(Cc2cc(C(F)(F)F)cc(C(F)(F)F)c2)c2ncc(-c3cnn(C)c3)cn2)CC(C)(C)CC1 | 9.3%

same assay, conditions: Mesocricetus auratus

Compound | Activity
COc1cc(F)c(C(C)C)cc1-c1ccc(C(F)(F)F)cc1CN1C(=O)O[C@H](c2cc(C(F)(F)F)cc(C(F)(F)F)c2)[C@@H]1C | Active

test system: not listed separately; experiment: AUC in Sprague-Dawley rat at 50 mg/Kg, po; type: ADME; conditions: in vivo; procedure, shortened: as §1

Compound | AUC
COc1ccc(C(C)C)cc1C1=C(CN(Cc2cc(C(F)(F)F)cc(C(F)(F)F)c2)c2ncc(-c3cnn(C)c3)cn2)CC(C)(C)CC1 | 6990 ng·h/mL

test system: not listed separately; experiment: Terminal half life in Sprague-Dawley rat at 50 mg/Kg, po; type: ADME; conditions: in vivo, read-out: beta t1/2 (converted); procedure, shortened: as §1

Compound | half-life
COc1ccc(C(C)C)cc1C1=C(CN(Cc2cc(C(F)(F)F)cc(C(F)(F)F)c2)c2ncc(-c3cnn(C)c3)cn2)CC(C)(C)CC1 | 666 min

test system: Syrian golden hamster; experiment: In vivo inhibition of CETP in high-fat fed syrian hamster model assessed as increase in plasma HDL-cholesterol level at 50 mg/kg, po administered once daily for 5 days measured 2 hrs post last dose relative to control; type: functional, Mesocricetus auratus; set-up: scale not given: the % may be the effect or the level left; conditions: not given; procedure, shortened: as §2

Compound | Activity
COc1ccc(C(C)C)cc1C1=C(CN(Cc2cc(C(F)(F)F)cc(C(F)(F)F)c2)c2ncc(-c3cnn(C)c3)cn2)CC(C)(C)CC1 | 27.9%

biological target: T1, Cholesteryl ester transfer protein (Homo sapiens, UniProt P11597); experiment: Inhibition of recombinant CETP (unknown origin) assessed as inhibition of BODIPY-labeled cholesteryl transfer to fluorescent substrate by fluorimetric assay; conditions: not given
T1 sequence (P11597 whole entry): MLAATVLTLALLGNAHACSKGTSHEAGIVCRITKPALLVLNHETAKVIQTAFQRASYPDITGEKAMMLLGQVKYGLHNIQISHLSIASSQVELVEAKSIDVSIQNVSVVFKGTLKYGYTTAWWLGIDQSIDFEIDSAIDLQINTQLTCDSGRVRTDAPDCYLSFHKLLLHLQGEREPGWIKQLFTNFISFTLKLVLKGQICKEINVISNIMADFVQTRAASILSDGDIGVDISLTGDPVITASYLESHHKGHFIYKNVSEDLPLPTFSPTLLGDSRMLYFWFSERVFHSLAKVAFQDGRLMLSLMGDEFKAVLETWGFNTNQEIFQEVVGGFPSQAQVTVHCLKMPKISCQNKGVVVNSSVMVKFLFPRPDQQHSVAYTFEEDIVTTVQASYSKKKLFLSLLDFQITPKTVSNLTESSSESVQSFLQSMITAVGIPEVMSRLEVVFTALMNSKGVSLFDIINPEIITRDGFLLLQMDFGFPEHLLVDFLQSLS

Compound | IC50
COC(=O)COc1cnc(N(CC2=C(c3cc(C(C)C)ccc3OC)CCC(C)(C)C2)Cc2cc(C(F)(F)F)cc(C(F)(F)F)c2)nc1 | 910 nM
COc1ccc(C(C)C)cc1C1=C(CN(Cc2cc(C(F)(F)F)cc(C(F)(F)F)c2)C(=O)OCc2ccccc2)CC(C)(C)CC1 | > 50000 nM
COc1ccc(C(C)C)cc1C1=C(CN(Cc2cc(C(F)(F)F)cc(C(F)(F)F)c2)c2ncc(OCCO)cn2)CC(C)(C)CC1 | 190 nM
COC(=O)N(CC1=C(c2cc(C(C)C)ccc2OC)CCC(C)(C)C1)Cc1cc(C(F)(F)F)cc(C(F)(F)F)c1 | 21000 nM
COc1ccc(C(C)C)cc1C1=C(CN(Cc2cc(C(F)(F)F)cc(C(F)(F)F)c2)c2ncc(N3CCC(NC(C)=O)CC3)cn2)CC(C)(C)CC1 | 520 nM
COc1ccc(C(C)C)cc1C1=C(CN(Cc2cc(C(F)(F)F)cc(C(F)(F)F)c2)c2ncc(-c3cnn(C)c3)cn2)CCc2ccccc21 | 220 nM
COc1ccc(C(C)C)cc1C1=C(CN(Cc2cc(C(F)(F)F)cc(C(F)(F)F)c2)c2ncc(-c3cnn(C)c3)cn2)CC(C)CC1 (stereo unspecified) | 60 nM
COc1ccc(C(C)C)cc1C1=C(CN(Cc2cc(C(F)(F)F)cc(C(F)(F)F)c2)c2ncc(N3CCC(C(=O)O)CC3)cn2)CC(C)(C)CC1 | 370 nM
COc1ccc(C(C)C)cc1C1=C(CN(Cc2cc(C(F)(F)F)cc(C(F)(F)F)c2)c2ncc(-c3cnn(C)c3)cn2)CCCC1 | 930 nM
COc1ccc(C(C)C)cc1C1=C(CN(Cc2cc(C(F)(F)F)cc(C(F)(F)F)c2)c2ncc(OCC(=O)O)cn2)CC(C)(C)CC1 | 360 nM
COc1ccc(C(C)C)cc1C1=C(CN(Cc2cc(C(F)(F)F)cc(C(F)(F)F)c2)c2ncc(N3CCC(N)CC3)cn2)CC(C)(C)CC1 | 170 nM
COc1ccc(C(C)C)cc1C1=C(CN(Cc2cc(C(F)(F)F)cc(C(F)(F)F)c2)c2ncc(O)cn2)CC(C)(C)CC1 | 3520 nM
COc1ccc(C(C)C)cc1C1=C(CN(Cc2cc(C(F)(F)F)cc(C(F)(F)F)c2)c2ncc(-c3cnn(C)c3)cn2)c2ccccc2CC1 | 6630 nM
CCC1CCC(c2cc(C(C)C)ccc2OC)=C(CN(Cc2cc(C(F)(F)F)cc(C(F)(F)F)c2)c2ncc(-c3cnn(C)c3)cn2)C1 (stereo unspecified) | 80 nM
COc1ccc(C(C)C)cc1C1=C(CN(Cc2cc(C(F)(F)F)cc(C(F)(F)F)c2)c2ncc(N3CCN(C)CC3)cn2)CC(C)(C)CC1 | 2070 nM
COc1ccc(C(C)C)cc1C1=C(CN(Cc2cc(C(F)(F)F)cc(C(F)(F)F)c2)c2ncc(-c3c(C)noc3C)cn2)CC(C)(C)CC1 | > 50000 nM
COc1ccc(C(C)C)cc1C1=C(CN(Cc2cc(C(F)(F)F)cc(C(F)(F)F)c2)c2ncc(OCCCC(=O)O)cn2)CC(C)(C)CC1 | 300 nM
COc1ccc(C(C)C)cc1C1=C(CN(Cc2cc(C(F)(F)F)cc(C(F)(F)F)c2)c2ncc(-c3cnn(C)c3)cn2)CC(C(C)(C)C)CC1 (stereo unspecified) | 70 nM
COc1ccc(C(C)C)cc1C1=C(CN(Cc2cc(C(F)(F)F)cc(C(F)(F)F)c2)c2ncc(-c3cccs3)cn2)CC(C)(C)CC1 | > 50000 nM
COc1ccc(C(C)C)cc1C1=C(CN(Cc2cc(C(F)(F)F)cc(C(F)(F)F)c2)c2ncc(-c3cnn(C)c3)cn2)CCC1 | 2760 nM
COc1ccc(C(C)C)cc1C1=C(CN(Cc2cc(C(F)(F)F)cc(C(F)(F)F)c2)c2ncc(-c3cnn(C)c3)cn2)CC(C)(C)CC1 | 70 nM
COCCOc1cnc(N(CC2=C(c3cc(C(C)C)ccc3OC)CCC(C)(C)C2)Cc2cc(C(F)(F)F)cc(C(F)(F)F)c2)nc1 | 420 nM
COc1ccc(C(C)C)cc1C1=C(CN(Cc2cc(C(F)(F)F)cc(C(F)(F)F)c2)c2ncc(Br)cn2)CC(C)(C)CC1 | > 50000 nM
COc1ccc(C(C)C)cc1C1=C(CN(Cc2cc(C(F)(F)F)cc(C(F)(F)F)c2)c2ncc(-c3cnn(C)c3)cn2)CCCCC1 | 1620 nM
COc1ccc(C(C)C)cc1C1=C(CN(Cc2cc(C(F)(F)F)cc(C(F)(F)F)c2)c2ncc(N3CCOCC3)cn2)CC(C)(C)CC1 | 860 nM
COc1ccc(C(C)C)cc1C1=C(CN(Cc2cc(C(F)(F)F)cc(C(F)(F)F)c2)C(=O)OCC(C)C)CC(C)(C)CC1 | > 50000 nM
COc1ccc(C(C)C)cc1C1=C(CN(Cc2cc(C(F)(F)F)cc(C(F)(F)F)c2)c2ncc(-c3ccnn3C)cn2)CC(C)(C)CC1 | > 50000 nM
COc1ccc(C(C)C)cc1C1=C(CN(Cc2cc(C(F)(F)F)cc(C(F)(F)F)c2)c2ncc(N3CCNCC3)cn2)CC(C)(C)CC1 | 350 nM

test system: not listed separately; experiment: Tmax in Sprague-Dawley rat at 50 mg/Kg, po; type: ADME; conditions: in vivo; procedure, shortened: as §1

Compound | Tmax
COc1ccc(C(C)C)cc1C1=C(CN(Cc2cc(C(F)(F)F)cc(C(F)(F)F)c2)c2ncc(-c3cnn(C)c3)cn2)CC(C)(C)CC1 | 2.5 h
